Measured values from ChEMBL document CHEMBL1124668, “Solid-phase synthesis of 16 potent (selective and nonselective) in vivo antagonists of oxytocin” (J Med Chem, 1989).
Starred links: 1 amine or outer side, 2 acyl side, 3 side chain; linkers in the order of their positions; H or OH if unused. Positions of bridges follow the written chain, without caps; N, C: chain ends. Non-standard residues stand in square brackets, D forms with d. Residues, ends and D or L forms follow the SMILES beside them. X1 = O=C(CC1(S[*:2])CCCCC1)[*:1]; Orn = NCCC[C@H](N)C(=O)O

How the values were obtained:
Rattus norvegicus [1] = test: Antidiuretic activity in rats as intravenous dose required for reduction of 2x agonist response to equal 1x effect in estrogen pretreated rats; type: functional, Urine
Rattus norvegicus [2] = test: (§1) Antivasopressor activity in vivo in phenoxybenzamine pre-treated rats.; type: functional
Summary of the method: (§2)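 Rats pretreated with phenoxybenzamine, under urethane anesthesia; antagonist given iv; agonist USP Posterior Pituitary Reference Standard; read-out is pressor response. Effective dose (nmol/kg) is the dose that cuts the response to 2X units of agonist to that of 1X unit, interpolated semilogarithmically from bracketing doses. pA2 assumes a 67 mL/kg distribution volume. SEM is given where there are ≥4 independent estimates.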

Rattus norvegicus [3] = test: In vivo inhibition of estrogen induced changes in interuterine pressure in rats.; type: functional
Summary of the method: (§3)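 Rats pretreated with estrogen, under urethane anesthesia; antagonist given iv; read-out is change in integrated intrauterine pressure; agonist synthetic oxytocin. Effective dose (nmol/kg) is the dose that cuts the response to 2X units of agonist to the response to 1X unit, interpolated on a semilog scale from doses above and below it. pA2 is derived assuming a 67 mL/kg distribution volume.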

Rattus norvegicus [4] = test: Antidiuretic activity in rats as intravenous dose required for reduction of 2x agonist response to equal 1x effect in estrogen pretreated rats; Weak partial agonist/antagonist; type: functional; conditions: Urine
Rattus norvegicus [5] = test: In vivo antidiuretic activity as intravenous antagonist dose in estrogen pretreated rats; Weak partial agonist/antagonist; type: functional, organism-based; conditions: Urine
Rattus norvegicus [6] = test: Antidiuretic activity in rats as intravenous dose required for reduction of 2x agonist response to equal 1x effect in hydrated rats under ethanol anesthesia; Weak partial agonist/antagonist
Rattus norvegicus [7] = test: Antioxytocic potencies (change in interuterine pressure) in vivo in estrogen pre-treated rats.; type: functional, organism-based; conditions: read-out: pA2 (converted); summary of the method: as §3
Rattus norvegicus [8] = test: Antiantidiuretic activity in vivo in hydrated rats under ethanol anaesthesia.; type: functional, organism-based; conditions: Urine, read-out: pA2 (converted)
Summary of the method: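 Hydrated rats under ethanol anaesthesia; antagonist given iv against the USP Posterior Pituitary Reference Standard as agonist. Effective dose (nmol/kg) is the dose that cuts the response to 2x units of agonist to equal the response to 1x unit. It is estimated by interpolation on a semilog scale between doses above and below it. pA2 assumes a volume of distribution of 67 mL/kg. Where SEM is given, n ≥4 estimates.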

Rattus norvegicus [9] = species on record: Rattus norvegicus; test: Antioxytoxic activity in vitro in isolated uteri from estrogen pretreated rats suspended in Mg-free Dyke-Hastings solution.; conditions: read-out: pA2 (converted)
Rattus norvegicus [10] = test: as §1; type: functional, organism-based; conditions: read-out: pA2 (converted); summary of the method: as §2
Rattus norvegicus [11] = species on record: Rattus norvegicus; test: Antioxytoxic activity in vitro in isolated uteri from estrogen pretreated rats suspended in Mg supplemented Dyke-Hastings solution.; type: functional; conditions: read-out: pA2 (converted)
Summary of the method: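 Isolated rat uterus in bath medium with Mg2+; agonist USP Posterior Pituitary Reference Standard. pA2 is the −log of the effective molar antagonist concentration that reduces the response to a dose of agonist to the response to half that dose. It is interpolated semilogarithmically from concentrations above and below it. SEM is given where there are ≥4 independent estimates.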

Rattus norvegicus [12] = species on record: Rattus norvegicus; test: Antidiuretic activity in rat; type: functional, Urine

SMILES	ED (Rattus norvegicus [1]) [nM/kg]	ED (Rattus norvegicus [2]) [nM/kg]	ED (Rattus norvegicus [3]) [nM/kg]	also measured
CC[C@H](C)[C@@H]1NC(=O)[C@@H](Cc2ccccc2)NC(=O)CC2(CCCCC2)SSC[C@@H](C(=O)N2CCC[C@H]2C(=O)N[C@@H](CCCN=C(N)N)C(=O)NCC(N)=O)NC(=O)[C@H](CC(N)=O)NC(=O)[C@H](C(C)C)NC1=O	45	17	2.5	
CC[C@H](C)[C@@H]1NC(=O)[C@@H](Cc2ccc(OC)cc2)NC(=O)CC2(CCCCC2)SSC[C@@H](C(=O)N2CCC[C@H]2C(=O)N[C@@H](CCCN=C(N)N)C(=O)NCC(N)=O)NC(=O)[C@H](CC(N)=O)NC(=O)[C@H](C(C)C)NC1=O	9.4	1.1	2.4	
CCOc1ccc(C[C@H]2NC(=O)CC3(CCCCC3)SSC[C@@H](C(=O)N3CCC[C@H]3C(=O)N[C@@H](CCCNC(N)=O)C(=O)NCC(N)=O)NC(=O)[C@H](CC(N)=O)NC(=O)[C@H](C(C)C)NC(=O)[C@H](Cc3ccccc3)NC2=O)cc1	23	0.81	1.8	
COc1ccc(C[C@H]2NC(=O)CC3(CCCCC3)SSC[C@@H](C(=O)N3CCC[C@H]3C(=O)N[C@@H](CCCN=C(N)N)C(=O)NCC(N)=O)NC(=O)[C@H](CC(N)=O)NC(=O)[C@H](CCC(N)=O)NC(=O)[C@H](Cc3ccccc3)NC2=O)cc1	7.3	0.36	1.3	
COc1ccc(C[C@H]2NC(=O)CC3(CCCCC3)SSC[C@@H](C(=O)N3CCC[C@H]3C(=O)N[C@@H](CCCN=C(N)N)C(=O)NCC(N)=O)NC(=O)[C@H](CC(N)=O)NC(=O)[C@H](C(C)C)NC(=O)[C@H](Cc3ccccc3)NC2=O)cc1	1.2	0.23	1.9	
COc1ccc(C[C@H]2NC(=O)CC3(CCCCC3)SSC[C@@H](C(=O)N3CC=C[C@H]3C(=O)N[C@@H](CCCN=C(N)N)C(=O)NCC(N)=O)NC(=O)[C@H](CC(N)=O)NC(=O)[C@H](C(C)C)NC(=O)[C@H](Cc3ccccc3)NC2=O)cc1	1.7	0.55	1.17	
COc1ccc(C[C@@H]2NC(=O)CC3(CCCCC3)SSC[C@@H](C(=O)N3CCC[C@H]3C(=O)N[C@@H](CCCN=C(N)N)C(=O)NCC(N)=O)NC(=O)[C@H](CC(N)=O)NC(=O)[C@H](C(C)C)NC(=O)[C@H](Cc3ccccc3)NC2=O)cc1	3.1	0.29	8	
CC[C@H](C)[C@H]1NC(=O)[C@@H](Cc2ccc(OC)cc2)NC(=O)CC2(CCCCC2)SSC[C@H](C(=O)N2CCC[C@H]2C(=O)N[C@@H](CCCN)C(=O)N[C@H](C)C(N)=O)NC(=O)[C@@H](CC(N)=O)NC(=O)[C@H]([C@H](C)O)NC1=O				ED (Rattus norvegicus [4]): Partial agonist
CC[C@H](C)[C@H]1NC(=O)[C@@H](Cc2ccc(OC)cc2)NC(=O)CC2(CCCCC2)SSC[C@H](C(=O)N2CCC[C@H]2C(=O)N[C@@H](CCCN)C(=O)N[C@H](CCCN=C(N)N)C(N)=O)NC(=O)[C@@H](CC(N)=O)NC(=O)[C@H]([C@H](C)O)NC1=O				Activity (Rattus norvegicus [5]): Partial agonist
CC[C@H](C)[C@@H]1NC(=O)[C@H](Cc2ccc(OC)cc2)NC(=O)CC2(CCCCC2)SSC[C@@H](C(=O)N2CCC[C@H]2C(=O)N[C@@H](CCCN)C(=O)NCC(N)=O)NC(=O)[C@H](CC(N)=O)NC(=O)[C@H](CCC(N)=O)NC1=O (Y(Me)IQNCP[Orn]G-NH2; linker N-5 via X1)	0.01	0.8	4.2	
CC[C@H](C)[C@@H]1NC(=O)[C@H](Cc2ccc(OC)cc2)NC(=O)CC2(CCCCC2)SSC[C@@H](C(=O)N2CCC[C@H]2C(=O)N[C@@H](CCCN)C(N)=O)NC(=O)[C@H](CC(N)=O)NC(=O)[C@H]([C@@H](C)O)NC1=O (Y(Me)ITNCP[Orn]-NH2; linker N-5 via X1)		7.3	1.7	ED (Rattus norvegicus [6]): ~100 nM/kg
CC[C@H](C)[C@@H]1NC(=O)[C@H](Cc2ccc(OC)cc2)NC(=O)CC2(CCCCC2)SSC[C@@H](C(=O)N2CCC[C@H]2C(=O)N[C@@H](CCCN)C(=O)O)NC(=O)[C@H](CC(N)=O)NC(=O)[C@H]([C@@H](C)O)NC1=O (Y(Me)ITNCP[Orn]-OH; linker N-5 via X1) [listing 1 of 2 here]				Kb (Rattus norvegicus [7]): 0.0204 µM; Kb (Rattus norvegicus [8]): ~5.01 µM; Kb (Rattus norvegicus [9]): 0.0129 µM; Kb (Rattus norvegicus [10]): 0.331 µM; Kb (Rattus norvegicus [11]): 0.00575 µM
CC[C@H](C)[C@@H]1NC(=O)[C@H](Cc2ccc(OC)cc2)NC(=O)CC2(CCCCC2)SSC[C@@H](C(=O)N2CCC[C@H]2C(=O)N[C@@H](CCCN)C(=O)O)NC(=O)[C@H](CC(N)=O)NC(=O)[C@H]([C@@H](C)O)NC1=O (Y(Me)ITNCP[Orn]-OH; linker N-5 via X1) [listing 2 of 2 here]		23	1.3	ED (Rattus norvegicus [6]): ~300 nM/kg
CC[C@H](C)[C@@H]1NC(=O)[C@H](Cc2ccc(OC)cc2)NC(=O)CC2(CCCCC2)SSC[C@@H](C(=O)N2CCC[C@H]2C(=O)N[C@@H](CCCN)C(=O)NCC(N)=O)NC(=O)[C@H](CC(N)=O)NC(=O)[C@H]([C@@H](C)O)NC1=O (Y(Me)ITNCP[Orn]G-NH2; linker N-5 via X1)				Kb (Rattus norvegicus [7]): 0.0282 µM; Kb (Rattus norvegicus [8]): ~5.01 µM; Kb (Rattus norvegicus [9]): 0.00955 µM; Kb (Rattus norvegicus [10]): 0.141 µM; Kb (Rattus norvegicus [11]): 0.00389 µM
CCOc1ccc(C[C@H]2NC(=O)CC3(CCCCC3)SSC[C@@H](C(=O)N3CCC[C@H]3C(=O)N[C@@H](CCCCN)C(=O)NCC(N)=O)NC(=O)[C@H](CC(N)=O)NC(=O)[C@H](C(C)C)NC(=O)[C@H](Cc3ccccc3)NC2=O)cc1 ([dY](Et)FVNCPKG-NH2; linker N-5 via X1) [listing 1 of 2 here]				Kb (Rattus norvegicus [7]): 0.0269 µM; Kb (Rattus norvegicus [8]): 0.0191 µM; Kb (Rattus norvegicus [9]): 0.0135 µM; Kb (Rattus norvegicus [10]): 0.00692 µM; Kb (Rattus norvegicus [11]): 0.0105 µM
CCOc1ccc(C[C@H]2NC(=O)CC3(CCCCC3)SSC[C@@H](C(=O)N3CCC[C@H]3C(=O)N[C@@H](CCCCN)C(=O)NCC(N)=O)NC(=O)[C@H](CC(N)=O)NC(=O)[C@H](C(C)C)NC(=O)[C@H](Cc3ccccc3)NC2=O)cc1 ([dY](Et)FVNCPKG-NH2; linker N-5 via X1) [listing 2 of 2 here]	1.5	0.48	1.9	
CCOc1ccc(C[C@H]2NC(=O)CC3(CCCCC3)SSC[C@@H](C(=O)N3CCC[C@H]3C(=O)N[C@@H](CCCN=C(N)N)C(=O)NCC(N)=O)NC(=O)[C@H](CC(N)=O)NC(=O)[C@H](C(C)C)NC(=O)[C@H](Cc3ccccc3)NC2=O)cc1 ([dY](Et)FVNCPRG-NH2; linker N-5 via X1)	1.1	0.45	2.6	
CC[C@H](C)[C@@H]1NC(=O)C(Cc2ccc(OC)cc2)NC(=O)CC(C)(C)SSC[C@@H](C(=O)N2CCC[C@H]2C(=O)N[C@@H](CCCN=C(N)N)C(=O)NCC(N)=O)NC(=O)[C@H](CC(N)=O)NC(=O)[C@H](C(C)C)NC1=O (stereo in doubt)		0.23	1.9	Activity (Rattus norvegicus [12]): 1.6 mg
CC[C@H](C)[C@@H]1NC(=O)C(Cc2ccc(OC)cc2)NC(=O)CC(C)(C)SSC[C@@H](C(=O)N2CCC[C@H]2C(=O)N[C@@H](CCCN=C(N)N)C(=O)NCC(N)=O)NC(=O)[C@H](CC(N)=O)NC(=O)[C@H](CCC(N)=O)NC1=O (stereo in doubt)		0.25	2.2	Activity (Rattus norvegicus [12]): ~1.6 mg
CC[C@H](C)[C@@H]1NC(=O)C(Cc2ccc(OC)cc2)NC(=O)CC2(CCCCC2)SSC[C@@H](C(=O)N2CCC[C@H]2C(=O)N[C@@H](CCCCN)C(=O)NCC(N)=O)NC(=O)[C@H](CC(N)=O)NC(=O)[C@H](CCC(N)=O)NC1=O (stereo in doubt)		1.5	4.6	Activity (Rattus norvegicus [12]): ~0.003 mg
